Assay outcomes (PubChem BioAssay)
EBV gp42 block = Epstein-Barr virus gp42 inhibitors, primary screen, biochemical, uHTS, fluorescence polarization. Fluorescence polarization binding assay, mP read-out. inhibition, % (tested at 21.74 µM). 220,000 tested, 0.42% active. AID 1085, 2008; in the data active = inhibition above about 50%
Target sequence (Q1HVG2 whole entry, looked up): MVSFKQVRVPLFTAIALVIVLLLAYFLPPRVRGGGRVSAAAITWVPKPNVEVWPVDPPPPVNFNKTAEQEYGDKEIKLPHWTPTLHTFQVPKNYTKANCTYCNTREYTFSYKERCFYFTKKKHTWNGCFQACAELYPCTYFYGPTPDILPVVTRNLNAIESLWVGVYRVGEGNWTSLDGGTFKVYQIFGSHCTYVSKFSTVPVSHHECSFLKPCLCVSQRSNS
eIF4E 4G PPI = eIF4E–eIF4G protein interaction inhibitors, primary screen, biochemical, uHTS, TR-FRET, eIF4GI fragment; inhibition, % at 21.7 µM; TR-FRET eIF4E-eIF4GI(517-606) binding, 2 h; AID 782, 2007; 220,000 tested, 0.37% active; Eukaryotic translation initiation factor 4E (Mus musculus) + Eukaryotic translation …;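 also: 0% = full FRET control wells and 100% = background wells lacking eIF4GI fragment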
NCF1 inh = p47phox/p22phox peptide binding inhibitors, primary screen, biochemical, uHTS, NADPH oxidase regulatory subunit; Neutrophil cytosol factor 1 (Homo sapiens), P14598; fluorescence polarization, 2 h; inhibition, % at 24.7 µM; 220,000 tested, 0.53% active;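 also: 0% = p47phox with labelled peptide and 100% = labelled peptide alone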
WT yeast gro inh = growth inhibition of WT strain, primary screen, mitochondrial fusion inhibitor project, WT and mutant strains, chemical genetic; mitochondrial fusion phenotypic screen; inhibition, % at 10 µM; 190,000 tested, 2.1% active; AID 1362, 2008; in the data active = inhibition above about 58%; tested in S. cerevisiae
RBBP9 inhibitor = human RBBP9 inhibitors, primary screen, biochemical, fluorescence polarization, FP-Rh probe, HTS. inhibition, % at 7.94 µM. AID 1515, 2009. 220,000 tested, 0.2% active. Serine hydrolase RBBP9 (Homo sapiens), O75884. recombinant RBBP9;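 active = inhibition above the campaign mean of all tested compounds plus 3 SD, cut at about 14% in these data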;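 also: plate controls were DMSO wells with RBBP9 for no effect and wells lacking RBBP9 protein for full effect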
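System: RBBP9 protein | Quantity: 2.5 µM RBBP9 dispensing solution, before mixing | Reagent: FP-Rh probe, 375 nM dispensing solution | Timing: Enzyme-compound preincubation 30 min, then probe labeling 45 min, 25 °C | Measured by: Fluorescence polarization | Read-out: % inhibition | Replication: One well per compound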
14-3-3 Bad PPI = inhibitors of 14-3-3 zeta/Bad binding, primary screen, biochemical, TR-FRET, bovine 14-3-3 zeta. inhibition, % at 21.7 µM. TR-FRET 14-3-3zeta/Dy647-pBad peptide displacement, 1 h. 220,000 tested, 0.71% active. AID 781, 2007. 14-3-3 protein zeta/delta (Bos taurus), P63103;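 active = inhibition above about 70%, limit read from the data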;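 also: 0% = full 14-3-3 plus peptide FRET controls and 100% = background without 14-3-3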
Target sequence (P63103 whole entry, looked up): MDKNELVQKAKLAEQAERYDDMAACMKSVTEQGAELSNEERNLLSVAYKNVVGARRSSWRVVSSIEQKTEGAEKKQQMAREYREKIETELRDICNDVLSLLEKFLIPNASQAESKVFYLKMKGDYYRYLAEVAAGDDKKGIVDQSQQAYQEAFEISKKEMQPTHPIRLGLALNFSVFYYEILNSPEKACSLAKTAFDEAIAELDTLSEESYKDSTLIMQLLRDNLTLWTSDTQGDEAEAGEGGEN
The depositor's hits bear a star; x = no result given; [ ] = remark or other dose. Compounds with a hit are over-represented: about 3.7% of the library has one in this group of screens.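 The calls were made as follows, unless noted: active = inhibition above about 30% (limit read from the data); inactive = the rest.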

SMILES | EBV gp42 block | eIF4E 4G PPI | NCF1 inh | WT yeast gro inh | RBBP9 inhibitor | 14-3-3 Bad PPI
CCOC(=O)Cn1c(=O)cnc2ccccc21 | -15 | 3 | 32* | 3 | 0 | 2
Cc1cccc(C(=O)O/N=C(\N)Cc2ccc([N+](=O)[O-])cc2)c1 | 5 | 3 | -4 | -4 | -6 | 1
Cc1ccc(Cl)cc1NC(=S)N(Cc1ccco1)C(C)c1cccs1 (configuration not stated) | -4 | -4 | -4 | 44 | 3 | -1
Cn1cc(CN2CCC[C@H]2CO)c(-c2cccc(Cl)c2)n1 | 2 | 0 | 0 | -3 | -6 | -8
O=C(CN1C(=O)COc2ccc(Cl)cc21)Nc1ccc2c(c1)OCCO2 | 1 | 6 | -8 | 2 | -5 | 18
Cc1ccc(NC(=S)NCc2ccc3[nH]c4c(c3c2)CCCC4)cc1 | -4 | 4 | -20 | 73* | -2 | -3
Cc1ccc(-c2cc(C(F)F)n3ncc(C(=O)Nc4c(C)nn(Cc5c(Cl)cccc5Cl)c4C)c3n2)cc1 | -15 | -5 | -12 | -5 | -1 | -9
O=C(CNS(=O)(=O)c1ccccc1)Nc1cccc([N+](=O)[O-])c1 | -12 | 0 | -1 | 5 | -4 | -3
Cc1cc(C)c(S(=O)(=O)Nc2cccc(S(=O)(=O)NC3=NCCC3)c2)c(C)c1 | -10 | 2 | -6 | -21 | -7 | -12
COc1cccc(NC(=S)N(Cc2ccccn2)Cc2ccccc2Cl)c1 | -13 | 4 | -8 | 68* | -8 | -6
CCCCC1(C)OC(=O)C(=Cc2ccc(-c3ccc(Cl)c(C(=O)O)c3)o2)C(=O)O1 (configuration not stated) | -77 | 3 | -9 | x | 1 | 9
Cc1ccc(OCC(=O)N2CCN(c3nnc(-c4ccc(C)cc4)c4ccccc34)CC2)cc1 | -4 | -21 | -15 | 79* | -1 | -7
CCn1c(SCC(=O)Nc2nc(-c3ccc(C)cc3)cs2)nnc1-c1ccccc1 | 9 | -5 | -15 | 25 | -3 | 19
O=C(NC(NC(=S)Nc1ccccc1C(=O)O)C(Cl)(Cl)Cl)c1cccc([N+](=O)[O-])c1 (configuration not stated) | 11 | 14 | -3 | -16 | -4 | 73*
NS(=O)(=O)c1ccc(NCc2cc(Cl)ccc2OCc2ccc(F)cc2)cc1 | 3 | 2 | -7 | 13 | -13 | -20
Fc1cccc(-c2cc3nc4c(c(N5CCC6(CC5)OCCO6)n3n2)CCCC4)c1 | 6 | -1 | -11 | 69* | -2 | -3
COc1cc(NC(=O)c2cnc(N)s2)cc(C(=O)Nc2cccc(C(F)(F)F)c2)c1 | -15 | 31* | -46 | x | x | 68
O=C(CCc1ccccc1)n1nc(-c2ccccc2)nc1NCc1ccco1 | 2 | -7 | -6 | 5 | -7 | -5
CNc1nc2cccnc2s1 | -7 | -2 | 2 | x | -6 | -3
CCN1C(=O)/C(=C\c2nc3ccccc3c(=O)n2-c2ccccc2)c2ccccc21 | 5 | -6 | 0 | 5 | -6 | 78*[fluorescence artefact?]
NS(=O)(=O)c1ccc(NC(=S)NCc2ccc(Cl)cc2)cc1 | 2 | 35* | -3 | 13 | -10 | 13
C/C(=N\NC(=S)Nc1ccccc1C)c1ccc(O)cc1 | -6 | -1 | -20 | 2 | -3 | -26
O=C(C1CCCCC1)N(Cc1ccccc1)c1ccccn1 | -9 | 6 | 7 | 84* | -3 | 8
CC(c1ccccc1)N1C(=O)/C(=C/c2ccncc2)SC1=S (configuration not stated) | -7 | 1 | -9 | x | -9 | 1
COc1ccccc1-c1noc(-c2ccccc2)n1 | -21 | 87* | -13 | 6 | -5 | 4
SMILES | EBV gp42 block | eIF4E 4G PPI | NCF1 inh | WT yeast gro inh | RBBP9 inhibitor | 14-3-3 Bad PPI
COC(=O)c1cc(=O)n2c(sc3ccccc32)c1C#N | -25 | -5 | -33 | x | -3 | -7
CC1CCCCC1NC(=O)Cn1cnc2ccccc2c1=O (configuration not stated) | 2 | 4 | -6 | -2 | 2 | -1
CCN(CC)CCOc1ccc(/C(=C(/Cl)c2ccccc2)c2ccccc2)cc1 | -6 | 14 | 51* | 98* | -1 | 78*
CC(N=C1NC(C)(C)Cc2ccccc21)C(=O)O (configuration not stated) | -1 | 4 | 2 | 6 | 10 | 91*
O=C1c2ccccc2C2=Nc3ccccc3SC(c3cccc(F)c3)C12 (configuration not stated) | -5 | 4 | -40 | 84* | -8 | 2
O=C(CCC1CCCN(Cc2ccncc2)C1)NCc1ccc(F)c(F)c1 (configuration not stated) | 0 | 0 | -13 | 4 | -8 | -8
O=C(O)/C=C/C(=O)NCCC(c1ccccc1)c1ccccc1 | -14 | 3 | -7 | x | -1 | -10
Cc1cccc2cc(C(c3nnnn3C(C)(C)C)N3CCN(C(=O)c4ccco4)CC3)c(=O)[nH]c12 (configuration not stated) | -9 | -3 | -3 | -7 | -3 | 79*
COc1ccc2c(c1)c1nc3ccccc3nc1n2CCCN1C(=O)c2ccccc2C1=O | 14 | 13 | -16 | -8 | 11 | 5
O=C(C[n+]1cccc2ccccc21)c1ccc(NC(=O)c2ccccc2)cc1 | -72 | 8 | -45 | 17 | -4 | -3
O=C(NCc1ccc(F)cc1)c1c2c(nc3ccccc13)CCC2 | 10 | 36* | -7 | -4 | 7 | 11
CCCCN(CCCC)C1=Nc2ccccc2N/C1=C(/C#N)C(=O)OCC | -8 | 0 | -30 | 68* | -7 | 3
Cc1nc(C(=O)NC2CCOCC2)sc1C1(C)CC(c2cccc([N+](=O)[O-])c2)=NO1 (configuration not stated) | -14 | -1 | -9 | x | x | 2
CC(C)(C)C(=O)Nc1cccc(-c2cc(-c3c(Cl)cccc3Cl)no2)c1 | -10 | 8 | -11 | x | -21 | -2
Cc1ccc(Cl)cc1N1CCN(C(=S)NCCc2ccccc2)CC1 | 3 | -2 | -6 | 66* | -9 | -13
CC1(C(=O)N(Cc2ccccc2)Cc2ccccc2)CC1(Br)Br (configuration not stated) | 11 | 0 | 4 | 83* | -17 | 3
Cc1ccc(C(=O)N2c3ccccc3CC2C)o1 (configuration not stated) | -3 | 5 | 41* | 12 | 1 | -3
CCCCCCOC1(c2ccccc2)OC(=O)c2ccccc21 (configuration not stated) | -14 | 2 | -11 | 63* | -2 | 7
Cn1c(=O)c2c(ncn2CC(=O)N2CCN(C(=O)c3ccco3)CC2)n(C)c1=O | -2 | 1 | -6 | 7 | -9 | 3
O=C1/C(=C/c2ccsc2)N2CCC1CC2 | -3 | -1 | 4 | x | -10 | 1
O=C(Oc1ccc(=O)n(-c2ccccc2)n1)c1cccc(Cl)c1 | -20 | 33* | -13 | -60 | -1 | 35
COc1cc(C(=O)NCC(C)C)cc(OC)c1OC | -2 | 0 | 11 | -6 | -6 | 21
